Published values from different studies.
Protocols differ between the studies behind these lines.

O=c1cc(CSc2ccc(N=Cc3ccccc3)cc2)occ1O  IC50 (ABTS scavenging, absorbance): 0.04 µM
N.N.[Cl][Pt][Cl]  inhibition (MEG-01; cell growth or viability, ATP luminescence; 10 µM, 72 h): 92%
Cc1cc(=O)oc2cc(OCCCC[Se]C#N)ccc12  GI50 (A549; cell growth or viability, SRB): 0.78 µM
O=C(Nc1ccc(Cl)cc1)Nc1cccc(-c2cn(Cc3ccc(Br)cc3)nn2)c1  viability (A549; cell growth or viability, CCK-8; 20 µM, 72 h): 108%
c1ccc(Oc2ccc(Nc3c4c(nc5ccccc35)CCC4)cc2)cc1  inhibition (Leishmania donovani; parasite growth; 33.33 µM, promastigote): 91%
N#C[Se]CCCCOc1ccc2c(-c3ccccc3)cc(=O)oc2c1  GI50 (A549; cell growth or viability, SRB): 29 µM
CC[C@H](C)[C@H](NC(=O)[C@H](CCCCN)NC(=O)[C@H](CCCCN)NC(=O)[C@H](CCCCN)NC(=O)[C@H](CC(C)C)NC(=O)[C@H](CCCNC(=N)N)NC(=O)[C@H](CCCCN)NC(=O)[C@@H](N)CC(C)C)C(=O)N[C@@H](CCCCN)C(=O)N[C@@H](CCCCN)C(=O)N[C@@H](CC(C)C)C(=O)N[C@@H](CC(C)C)C(=O)N[C@@H](CCCCN)C(N)=O  IC50 (A549; cell growth or viability, MTT; 24 h): 164 µM
CCOc1ccc(Nc2c3c(nc4ccccc24)CCC3)cc1  inhibition (Leishmania donovani; parasite growth; 8 µM, intracellular, amastigote): 69%
CC[C@H](C)[C@H](NC(=O)[C@H](CCCNC(=N)N)NC(=O)[C@H](CC(C)C)NC(=O)[C@@H](N)CCCNC(=N)N)C(=O)N[C@@H](CCC(N)=O)C(=O)N[C@@H](CCCNC(=N)N)C(=O)N[C@@H](CCCNC(=N)N)C(=O)N[C@@H](CCCNC(=N)N)C(=O)N[C@@H](Cc1ccccc1)C(=O)N[C@@H](CCCNC(=N)N)C(=O)N[C@@H](CCCCN)C(=O)N[C@@H](CCCCN)C(=O)NCC(N)=O  IC50 (A549; cell growth or viability, MTT; 24 h): > 500 µM
CC(C)(C)c1cccc(C=Nc2ccc(SCc3cc(=O)c(O)co3)cc2)c1  IC50 (ABTS scavenging, absorbance): 15 µM
CC(C)C[C@H](NC(=O)[C@H](CCCCN)NC(=O)[C@H](CC(C)C)NC(=O)[C@H](Cc1ccccc1)NC(=O)[C@H](CC(C)C)NC(=O)[C@H](CCCCN)NC(=O)[C@H](CCCCN)NC(=O)[C@H](CC(C)C)NC(=O)[C@H](CC(C)C)NC(=O)[C@H](CCCCN)NC(=O)[C@@H](N)CCCNC(=N)N)C(=O)N[C@@H](CCCCN)C(=O)N[C@@H](CCCCN)C(N)=O  IC50 (A549; cell growth or viability, MTT; 24 h): 164 µM
O=c1cc(CSc2ccc(N=Cc3ccccc3F)cc2)occ1O  IC50 (ABTS scavenging, absorbance): 0.03 µM
